Measured values gathered from unrelated publications.
Each line is one published result; the experiments were not run side by side.
RPS6KA6: Ribosomal protein S6 kinase alpha-6 (RPS6KA6, Homo sapiens, UniProt Q9UK32)
RPS6KA6 C-terminal kinase domain: Ribosomal protein S6 kinase alpha-6, C-terminal kinase domain (RPS6KA6, Homo sapiens, UniProt Q9UK32)
RPS6KA6 N-terminal kinase domain: Ribosomal protein S6 kinase alpha-6, N-terminal kinase domain (RPS6KA6, Homo sapiens, UniProt Q9UK32)

| Compound | target | effect on | action | method | concentration | measurement | value |
| --- | --- | --- | --- | --- | --- | --- | --- |
| Cn1cc(-c2cccc(N3CCc4c(sc5c4CC(C)(C)C5)C3=O)c2CO)cc(Nc2ccncn2)c1=O | RPS6KA6 | enzyme activity | inhibitor | – | 1 µM | inhibition | 9% |
| N#CC1(c2ccccn2)CCN(Cc2cc(C(=O)O)c(=O)n3ccccc23)CC1 | RPS6KA6 C-terminal kinase domain | cell-free assay | – | competition with immobilised ligand | 1 µM | remaining binding | 97% |
| Cn1cc(-c2cc(F)cc(N3CCn4c(cc5c4CCCC5)C3=O)c2CO)cc(Nc2ccc(N3CCN(C4COC4)CC3)cn2)c1=O | RPS6KA6 | enzyme activity | inhibitor | – | 0.1 µM | inhibition | 2% |
| Nc1ncc(-c2nc(N3CCOCC3)nc(N3CCOCC3)n2)c(C(F)F)n1 | RPS6KA6 C-terminal kinase domain | binding | – | competition with immobilised ligand | 10 µM | remaining binding | 94% |
| COc1cc(Nc2ncc(F)c(Nc3ccc4c(n3)NC(=O)C(C)(C)O4)n2)cc(OC)c1OC | RPS6KA6 N-terminal kinase domain | binding | – | competition with immobilised ligand | 10 µM | inhibition | 70% |
| O=c1[nH]c2ccccc2n1C1CCN(Cc2ccc(-c3[nH]c4cc5ncnc5cc4nc3-c3ccccc3)cc2)CC1 | RPS6KA6 | cell-free assay | – | – | 0.5 µM | remaining signal | 109% |
| Cn1cncc1[C@](O)(COc1ccc(C#N)cc1-c1ccc(OC(F)(F)F)cc1)c1ccc(C#N)cc1 | RPS6KA6 N-terminal kinase domain | cell-free assay | – | competition with immobilised ligand | 1 µM | remaining binding | 91% |
| Cc1nn(C)cc1-c1nc2c(N3CCN(Cc4ccc(Cl)cc4)CC3)c(Cl)cnc2[nH]1 | RPS6KA6 N-terminal kinase domain | binding | – | competition with immobilised ligand | 1 µM | remaining binding | 66% |
| CC(C)(C)c1cc(C=C(C#N)C#N)cc(Br)c1O | RPS6KA6 | enzyme activity | inhibitor | – | 0.5 µM | remaining activity | 101% |
